Measured values published in ChEMBL document CHEMBL4038326, “Discovery, Structure-Activity Relationship, and Binding Mode of an Imidazo[1,2-a]pyridine Series of Autotaxin Inhibitors” (J Med Chem, 2017).
pIC50: −log10 of the molar value.

Tests used:
Autotaxin [1] = target: T1, Autotaxin (Homo sapiens, UniProt Q13822); experiment: Inhibition of glycosylated human ATX using LPC 16:0 as substrate after 30 mins by luminescence assay
Summary of the method: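 Started with 150 µM LPC 16:0 solution, 30 min at 37°C. Stopped with EGTA and choline detected by choline oxidase/HRP/TOOS/4-aminoantipyrine; read after 30 min at room temperature.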

[2] = target: Autotaxin (Rattus norvegicus) (UniProt Q64610); conditions: 0.5 uM
Autotaxin [3] = target: Autotaxin (Rattus norvegicus, UniProt Q64610); experiment: Inhibition of ATX in rat plasma assessed as reduction in plasma lysophosphatidic acid 18:2 levels after 2 hrs by LC-MS/MS method
Summary of the method: (§1)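 Rat plasma thawed on ice and incubated with a compound dose range for 2 h at 37°C. Methanol precipitation with LPA 17:0 internal standard, isocratic C18 LC-MS/MS, LPA 18:2/LPA 17:0 peak-area ratio. % reduction = 100 − (ratio/control ratio × 100). Some compounds were tested only at 0.5, 5 and 50 µM (n = 3).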

Autotaxin [4] = target: T1, Autotaxin; experiment: Inhibition of glycosylated human ATX using FS-3 as substrate preincubated for 30 mins followed by substrate addition measured after 30 mins by fluorescence assay
Summary of the method: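 Fivefold compound dilutions from a 20 µM top. Started with 0.75 µM FS-3 solution; fluorescence (ex 485, em 520 nm) read after 30 min at room temperature. SD where replicated at least twice.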

[5] = target: Autotaxin (Rattus norvegicus) (UniProt Q64610); conditions: 50 uM
[6] = target: Autotaxin (Rattus norvegicus) (UniProt Q64610); conditions: 5 uM
[7] = target: Autotaxin (Rattus norvegicus) (UniProt Q64610); experiment: Inhibition of ATX in rat plasma assessed as reduction in plasma lysophosphatidic acid 18:2 levels at 0.5 to 50 uM after 2 hrs by LC-MS/MS method relative to control; summary of the method: as §1
[8] = Oral bioavailability in Sprague-Dawley rat at 5 mg/kg; type: ADME, organism-based; conditions: in vivo
Summary of the method: (§2)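 PK from single 1 mg/kg iv and 5 mg/kg po doses (n = 3); mice sampled compositely as a group of six. Plasma drug by LC-MS/MS against an eight-level calibration curve with QCs, LLOQ 4 ng/mL. Parameters by noncompartmental analysis of averaged plasma concentrations; CV% reported for rats.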

[9] = Clearance in Sprague-Dawley rat at 1 mg/kg, iv; type: ADME, organism-based; conditions: in vivo; summary of the method: as §2
[10] = Volume of distribution at steady state in mouse at 1 mg/kg, iv; type: ADME, organism-based; conditions: in vivo, read-out: Vdss; summary of the method: as §2
Rattus norvegicus [11] = experiment: In vivo inhibition of ATX in Sprague-Dawley rat plasma assessed as reduction in plasma lysophosphatidic acid 18:2 levels at 5 mg/kg, po measured after 3 hrs by LC-MS/MS method; type: functional
Summary of the method: (§3)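 Fasted male Sprague Dawley rats given 5 mg/kg orally in 10% hydroxypropyl-β-cyclodextrin, pH 3 with citric acid. Jugular catheter blood taken into Li-heparin at 0.5, 1 and 3 h. Methanol precipitation with LPA 17:0 internal standard, isocratic C18 LC-MS/MS, peak-area ratio of LPA 18:2 to LPA 17:0 with no calibration curve. % reduction against the vehicle group mean at the same time; 3 animals.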

Rattus norvegicus [12] = experiment: In vivo inhibition of ATX in Sprague-Dawley rat plasma assessed as reduction in plasma lysophosphatidic acid 18:2 levels at 5 mg/kg, po measured after 0.5 hrs by LC-MS/MS method; type: functional; summary of the method: as §3
[13] = Half life in mouse at 1 mg/kg, iv; type: ADME, organism-based; conditions: in vivo; summary of the method: as §2
[14] = Half life in Sprague-Dawley rat at 1 mg/kg, iv; type: ADME, organism-based; conditions: in vivo; summary of the method: as §2
[15] = Volume of distribution at steady state in Sprague-Dawley rat at 1 mg/kg, iv; type: ADME, organism-based; conditions: in vivo, read-out: Vdss; summary of the method: as §2
[16] = Plasma concentration in Sprague-Dawley rat at 5 mg/kg, po measured after 0.5 hrs by LC-MS/MS method; type: ADME, organism-based
Summary of the method: (§4)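 Fasted male Sprague Dawley rats dosed orally at 5 mg/kg in 10% hydroxypropyl-β-cyclodextrin (pH 3, citric acid); jugular catheter blood into Li-heparin at 0.5, 1, 3 h. Plasma level by LC-MS/MS against an eight-level calibration curve with QCs, LLOQ 4 ng/mL; mean of 3 animals.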

[17] = Plasma concentration in Sprague-Dawley rat at 5 mg/kg, po measured after 3 hrs by LC-MS/MS method; type: ADME, organism-based; summary of the method: as §4
[18] = Plasma concentration in Sprague-Dawley rat at 5 mg/kg, po measured after 1 hr by LC-MS/MS method; type: ADME, organism-based; summary of the method: as §4
[19] = Protein binding in Sprague-Dawley rat plasma; type: ADME, cell-free; conditions: read-out: PPB
Rattus norvegicus [20] = experiment: In vivo inhibition of ATX in Sprague-Dawley rat plasma assessed as reduction in plasma lysophosphatidic acid 18:2 levels at 5 mg/kg, po measured after 1 hr by LC-MS/MS method; type: functional; summary of the method: as §3

Structure (SMILES) | pIC50 (Autotaxin [1]) | also measured
CCc1nc2ccc(C3CCN(S(C)(=O)=O)CC3)cn2c1N(C)c1nc(-c2cc(F)cc(F)c2)cs1 | 5.37 | 
CCc1nc2ccc(C3CCN(S(C)(=O)=O)CC3)cn2c1N(C)c1nc(-c2ccc(C(C)(C)C)cc2)cs1 | 5.12 | 
CCOC(=O)CN1CCC(c2ccc3nc(CC)c(N(C)c4nc(-c5ccc(F)cc5)cs4)n3c2)CC1 | 6.32 | 
CCOC(=O)N1CCC(NCc2ccc3nc(CC)c(N(C)c4nc(-c5ccc(Cl)cc5)cs4)n3c2)CC1 | 5.92 | inhibition [2]: 7%; pIC50 (Autotaxin [3]): > 5.30; pIC50 (Autotaxin [4]): 8.05; inhibition [5]: 100%; inhibition [6]: 67%
CCc1nc2ccc(-c3cccnc3)cn2c1N(C)c1nc(-c2ccc(F)cc2)cs1 | < 5.00 | pIC50 (Autotaxin [3]): < 4.30; pIC50 (Autotaxin [4]): 8.70; inhibition [7]: < 50%
CCc1nc2ccc(C3CCN(S(C)(=O)=O)CC3)cn2c1N(C)c1nc(-c2ccc(F)cc2F)cs1 | 5.69 | 
CCc1nc2ccc(C3CCN(S(C)(=O)=O)CC3)cn2c1N(C)c1nc(-c2ccc(F)cc2C)cs1 | 6.27 | 
CCc1nc2ccc(N3CCN(Cc4ncco4)CC3)cn2c1N(C)c1nc(-c2ccc(F)cc2)cs1 | 5.82 | 
CCc1nc2ccc(C3CCN(S(C)(=O)=O)CC3)cn2c1N(C)c1nc(-c2ccc(F)cc2)c(C#N)s1 | 6.86 | 
CCc1nc2ccc(C3CCN(S(C)(=O)=O)CC3)cn2c1N(C)c1nc(-c2ccc(OC)cc2)cs1 | 5.77 | 
CCc1nc2ccc(C3CCN(S(C)(=O)=O)CC3)cn2c1N(C)c1nc(-c2ccc(Cl)nc2)cs1 | 6.31 | 
CCc1nc2ccc(C3CCN(S(C)(=O)=O)CC3)cn2c1N(C)c1nc(-c2ccc(F)cc2)c(C)s1 | 5.64 | 
CCc1nc2ccc(N3CCN(Cc4cnc[nH]4)CC3)cn2c1N(C)c1nc(-c2ccc(F)cc2)cs1 | 6.11 | pIC50 (Autotaxin [3]): 5.39
CCc1nc2ccc(N3CCOCC3)cn2c1N(C)c1nc(-c2ccc(F)cc2)cs1 | 5.17 | pIC50 (Autotaxin [3]): < 4.30; pIC50 (Autotaxin [4]): 8.10; inhibition [7]: < 50%
CCc1nc2ccc(C3CCN(S(C)(=O)=O)CC3)cn2c1N(C)c1nc(-c2ccc(C(F)(F)F)cc2)cs1 | 6.00 | 
CCc1nc2ccc(N3CCN(CCO)CC3)cn2c1N(C)c1nc(-c2ccc(F)cc2)cs1 | 5.63 | pIC50 (Autotaxin [3]): 5.22; pIC50 (Autotaxin [4]): 7.92
CCc1nc2ccc(C3CCN(S(C)(=O)=O)CC3)cn2c1N(C)c1nc(-c2ccc(F)cc2)cs1 | 6.15 | pIC50 (Autotaxin [3]): 5.99
CCc1nc2ccc(C3CCN(S(C)(=O)=O)CC3)cn2c1N(C)c1nc(-c2ccc(F)cc2C#N)cs1 | 6.90 | 
CCc1nc2ccc(C3CCN(S(C)(=O)=O)CC3)cn2c1N(C)c1nc2ccccc2s1 | < 5.00 | 

Structure (SMILES) | pIC50 (Autotaxin [1]) | also measured
CCc1nc2ccc(C(=O)NCCO)cn2c1N(C)c1nc(-c2ccc(Cl)cc2)cs1 | < 5.00 | bioavailability [8]: 39%; pIC50 (Autotaxin [3]): < 4.30; clearance [9]: 2.5 mL/min/kg; pIC50 (Autotaxin [4]): 6.91; inhibition [7]: < 50%
CCc1nc2ccc(C3CCN(S(C)(=O)=O)CC3)cn2c1N(C)c1nc2c(s1)Cc1ccc(F)cc1-2 | 6.09 | 
CCc1nc2ccc(C3CCN(S(=O)(=O)CCCN(C)C)CC3)cn2c1N(C)c1nc(-c2ccc(F)cc2)cs1 | 6.45 | 
CCc1nc2ccc(C3CCN(CC(=O)N4CC(O)C4)CC3)cn2c1N(C)c1nc(-c2ccc(F)cc2)c(C#N)s1 |  | Vd [10]: 1.7 L/kg; inhibition in vivo at 5 mg/kg (Rattus norvegicus [11]): 97%; inhibition in vivo at 5 mg/kg (Rattus norvegicus [12]): 74%; half-life [13]: 2 h; half-life [14]: 2.1 h; Vd [15]: 8.3 L/kg; concentration at 0.5 h [16]: 67 nM; concentration at 3 h [17]: 58 nM; concentration at 1 h [18]: 34 nM; fraction unbound [19]: < 0.01; inhibition in vivo at 5 mg/kg (Rattus norvegicus [20]): 82%
CCOC(=O)N1CCC(NC(=O)c2ccc3nc(CC)c(N(C)c4nc(-c5ccc(Cl)cc5)cs4)n3c2)CC1 | 5.18 | pIC50 (Autotaxin [3]): 4.90; pIC50 (Autotaxin [4]): 8.30
CCc1nc2ccc(N3CCN(Cc4ncon4)CC3)cn2c1N(C)c1nc(-c2ccc(F)cc2)cs1 | 5.77 | 
CCc1nc2ccc(N3CCN(CC(=O)O)CC3)cn2c1N(C)c1nc(-c2ccc(F)cc2)cs1 | 5.04 | 
CCc1nc2ccc(C3CCN(S(C)(=O)=O)CC3)cn2c1N(C)c1nc(-c2ccc(F)c(F)c2)cs1 | 5.72 | 
CCOC(=O)CN1CCN(c2ccc3nc(CC)c(N(C)c4nc(-c5ccc(F)cc5)cs4)n3c2)CC1 | 6.55 | 
CCc1nc2ccc(C3CCN(S(C)(=O)=O)CC3)cn2c1N(C)c1nc(C2CCCCC2)cs1 | 5.72 | 
CCc1nc2ccc(C3CCN(CC(=O)NC4CC4)CC3)cn2c1N(C)c1nc(-c2ccc(F)cc2)cs1 | 5.79 | 
CCc1nc2ccc(N3CCN(Cc4ncc[nH]4)CC3)cn2c1N(C)c1nc(-c2ccc(F)cc2)cs1 | < 5.39 | 
CCc1nc2ccc(N3CCN(CC(=O)N4CCOCC4)CC3)cn2c1N(C)c1nc(-c2ccc(F)cc2)cs1 | 6.64 | 
CCc1nc2ccc(C3CCN(CC(=O)N(C)C)CC3)cn2c1N(C)c1nc(-c2ccc(F)cc2)cs1 | 6.58 | pIC50 (Autotaxin [3]): 6.32
CCc1nc2ccc(C3CCN(CC(N)=O)CC3)cn2c1N(C)c1nc(-c2ccc(F)cc2)cs1 | 5.62 | 
CCc1nc2ccc(C3CCN(S(C)(=O)=O)CC3)cn2c1N(C)c1nc(-c2ccc(F)cc2)c(C(N)=O)s1 | 5.85 | 
CCc1nc2ccc(C3CCN(CC(=O)N4CCCC4)CC3)cn2c1N(C)c1nc(-c2ccc(F)cc2)cs1 | 7.07 | pIC50 (Autotaxin [3]): 6.94
CCc1nc2ccc(C3CCN(S(C)(=O)=O)CC3)cn2c1N(C)c1nc(-c2ccc(F)cc2)c(C(=O)O)s1 | < 5.00 | 
CCc1nc2ccc(C3CCN(S(C)(=O)=O)CC3)cn2c1N(C)c1nc2c(s1)Cc1cc(F)ccc1-2 | 5.92 | 
